Bioassay records: PubChem, several laboratories
UCH37 DUB inh = inhibitors of human UCH37 deubiquitinase, primary screen, biochemical, Ub-AMC cleavage, fluorescence | inhibition, % (no concentration beside the values) | purified proteasome/UCH37 | Ubiquitin carboxyl-terminal hydrolase isozyme L5 (Homo sapiens), Q9Y5K5 | AID 588478, 2011 | 330,000 tested, 0.33% active;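 active = mean inhibition over replicate wells above about 20%, limit read from the data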;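 also: 0% = compound-free wells with enzyme and 100% = wells lacking proteasome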
Target sequence (Q9Y5K5 whole entry, looked up): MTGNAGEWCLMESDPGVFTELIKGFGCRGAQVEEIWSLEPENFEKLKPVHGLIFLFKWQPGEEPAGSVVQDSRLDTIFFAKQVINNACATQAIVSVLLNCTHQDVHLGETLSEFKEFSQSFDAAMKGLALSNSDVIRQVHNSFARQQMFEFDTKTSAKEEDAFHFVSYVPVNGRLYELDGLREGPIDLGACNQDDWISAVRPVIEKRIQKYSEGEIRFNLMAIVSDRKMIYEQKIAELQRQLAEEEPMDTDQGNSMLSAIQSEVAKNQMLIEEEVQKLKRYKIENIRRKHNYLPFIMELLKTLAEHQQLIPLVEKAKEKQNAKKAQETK
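Material: Human UCH37 enzyme supplied as purified proteasome complex | Schedule: 30 min compound-proteasome preincubation then 25 min substrate reaction, room temperature | Detection: AMC fluorescence from Ub-AMC cleavage, excitation 355 nm, emission 460 nm | Benchmarks: Wells without proteasome as full block, compound-free enzyme plus substrate as uninhibited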
MEKK2 WT-MEK5 = modulators of MEK5 binding to wildtype MEKK2, primary screen, biochemical, multiplex bead flow cytometry, Alexa488-MEK5 | binding response (% of control), % at 10 µM | 290,000 tested, 1.1% active | AID 1531, 2009 | Mitogen-activated protein kinase kinase kinase 2 (Homo sapiens), Q9Y2U5 | Alexa488-MEK5 binding to MEKK2 WT; actives lie on both sides; in the data active = binding response below about 67% or above about 130%
MEKK3 PB1 HTS = modulators of MEKK3-MEK5 PB1 binding, primary screen, biochemical, wildtype MEKK3, multiplex bead flow cytometry, Alexa488-MEK5. Mitogen-activated protein kinase kinase kinase 3 (Homo sapiens), Q99759. binding response (% of control), % at 10 µM. AID 1529, 2009. 290,000 tested, 1.4% active. bead-based flow cytometry, Alexa488-MEK5 binding to MEKK3; actives lie on both sides; 0 = blocked by unlabeled MEK5, 100 = vehicle;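 active = binding response more than 3 SD above or below the average of its plate-row segment, actives on both sides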;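 also: Alexa488 bead fluorescence after subtracting the streptavidin-only scavenger bead signal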
MEKK2mut PB1 HTS = MEK5 binding signal on mutant MEKK2 PB1, primary screen, biochemical, multiplex bead flow cytometry, Alexa488-MEK5. Alexa488-MEK5 binding to MEKK2 mutant. percent response, % at 10 µM. 290,000 tested, 0.35% active. AID 1530, 2009; in the data active = percent response above about 24%, passing the limit was not always enough
Apaf-1 inh = inhibitors of human Apaf-1 apoptosome, primary screen, biochemical, DEVD-Rh110 fluorescence, uHTS; Apoptotic protease-activating factor 1 (Homo sapiens), O14727; inhibition, % at 20 µM; reconstituted apoptosome caspase-3 activity; 330,000 tested, 0.71% active; active = inhibition of at least 40% at 20 µM;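 also: plate controls were DMSO wells for no effect and DEVD-CHO caspase inhibitor wells for full effect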
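Medium: Hepes buffer, pH 7.5 / System: biochemical Apaf-1 apoptosome reconstitution / Measured by: Rh110 fluorescence, excitation 480 nm, emission 540 nm / Times: compound with Apaf-1, dATP, procaspase-3 30 min, then 50 min reaction, room temperature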
UBC13 inh = UBC13 polyubiquitin chain formation inhibitors, primary screen, biochemical, TR-FRET, uHTS; Ubiquitin-conjugating enzyme E2 N (Homo sapiens), P61088; inhibition, % at 20 µM; 330,000 tested, 0.47% active; AID 485273, 2010; in the data active = inhibition above about 45%, passing the limit was not always enough
Target sequence (P61088 whole entry, looked up): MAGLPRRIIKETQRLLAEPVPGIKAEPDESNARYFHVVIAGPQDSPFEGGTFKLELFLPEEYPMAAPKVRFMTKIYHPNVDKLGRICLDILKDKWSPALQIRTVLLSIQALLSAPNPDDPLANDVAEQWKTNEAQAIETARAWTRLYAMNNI
MEKK2wt confirm = modulators of MEK5 binding to wildtype MEKK2, confirmation, biochemical, single concentration, multiplex bead flow cytometry | AID 1892, 2009 | binding response (% of control), % at 10 µM | shares compounds with MEKK3 PB1 HTS | 5,900 tested, 2.4% active | Alexa488-MEK5 binding to MEKK2 WT; actives lie on both sides; in the data active = binding response below about 16% or above about 210%; inactive = in between
MEKK2mut confirm = mutant MEKK2 PB1-MEK5 binding signal retest – biochemical, single concentration, multiplex bead flow cytometry, confirmation | Alexa488-MEK5 binding to MEKK2 mutant | 5,900 tested, 2% active | percent response, % at 10 µM | shares compounds with MEKK3 PB1 HTS; in the data active = percent response mostly above about 71%, no sharp cut-off; inactive = mostly below about 38%;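 also: higher means compound restores mutant binding toward wildtype level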
MEKK3-MEK5 inh = MEKK3 wild-type PB1 binding to MEK5, inhibitors, confirmation, biochemical, bead multiplex flow cytometry, single concentration, wildtype. Alexa488-MEK5 binding to MEKK3; hits give low values. shares compounds with MEKK3 PB1 HTS. 5,900 tested, 1.8% active. AID 1894, 2009. binding response (% of control), % at 10 µM;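 active = binding response below 72% of control, or above a set upper limit, though filed actives all read lower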;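 also: 100% = DMSO only wells and 0% = binding blocked by excess unlabeled MEK5; lower values mean stronger disruption of MEK5 binding to MEKK3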
* marks the source's active call; other numbers are inactive results; nt = no result given; + = active, no number; [ ] = dose if it differs, or a comment. Shown are actives, neighbours in structure and some others; about 3% of the full set was active somewhere.

SMILES	UCH37 DUB inh	MEKK2 WT-MEK5	MEKK3 PB1 HTS	MEKK2mut PB1 HTS	Apaf-1 inh	UBC13 inh	MEKK2wt confirm	MEKK2mut confirm	MEKK3-MEK5 inh
O=C1c2ccccc2N2C(=O)c3ccccc3C2N1Cc1ccccc1 (centres undefined)	1	112	130*	32	-13	5	103	-3	102
CN(C(=O)C1CCN(S(=O)(=O)c2ccccc2)CC1)c1c(N)n(Cc2ccccc2)c(=O)[nH]c1=O	3	nt	nt	nt	7	0	nt	nt	nt
CC1(C)Cc2c(C#N)c(N)n(-c3ccccc3)c(=S)c2CO1	9	98	97	-8	-1	0	nt	nt	nt
CCOC(=O)C1=CN(Cc2cccc(F)c2)S(=O)(=O)NC1c1ccc(Br)cc1F (centres undefined)	1	nt	nt	nt	16	nt	nt	nt	nt
N=C1/C(=C\c2coc3ccccc3c2=O)C(=O)N=C2SC(c3ccncc3)=NN12	-9	67	70*[inhibitor]	-10	24	3	101	2	101
COc1ccc(-c2nnc(N)s2)cc1OC	-5	nt	nt	nt	nt	nt	nt	nt	nt
CC(=O)c1ccc(OCCOc2ccc(C#N)cc2)cc1	3	127	130*	24	-4	11	102	6	104
O=C(NCCCn1ccnc1)/C(=C\c1cccs1)NC(=O)c1cccs1	5	116	130*	0	7	-5	100	-5	101
CCOC(=O)[C@@H]1[C@H]2COc3ccccc3[C@@H]2N2C(=O)N(c3cccc(C)c3)C(=O)[C@@]12C	-10	nt	nt	nt	6	0	nt	nt	nt
CSc1oc(-c2ccccc2)nc1C(N)=O	-1	104	99	-2	-18	11	nt	nt	nt
Cc1nnc(SCC(=O)NNC(=O)c2ccc(Br)cc2)n1C	-1	717*	123	557*	9	3	103	0	100
C=CCn1c(SCC(=O)N2N=C(c3ccco3)CC2c2ccco2)nnc1-c1ccncc1 (centres undefined)	3	94	66*[inhibitor]	-1	0	-5	113	12	106
Cc1ccccc1Cc1c(C)nc2nc(SCC(=O)NCCCN3CCCCC3)nn2c1C	1	109	104	2	22	5	nt	nt	nt
CC1CCN(S(=O)(=O)c2ccc(NC(=O)CN3CCCC(C)C3)cc2)CC1 (centres undefined)	2	24*[inhibitor]	15*[inhibitor]	-22	-8	14	99	2	100
CN1CCN(c2ccc(Cl)cc2NC(=O)c2ccc(S(=O)(=O)N(C)C)cc2)CC1	0	136*	109	15	-7	2	114	10	100
CCc1ccc(Nc2ccc(C(N)=O)cc2[N+](=O)[O-])cc1	9	105	122	0	0	-27	nt	nt	nt
CCOC(=O)c1c(C)c(C(=O)Nc2ccc3c(c2)OCCO3)c(C)n1C	5	95	94	-5	0	4	nt	nt	nt
CC1(C)CC2CC(C)(CN2C(=O)C23CCC(C)(C(=O)C2)C3(C)C)C1 (centres undefined)	2	102	128*	0	4	-5	92	-8	97
CCN1CCN(c2cc(C)c3cc(NC(=S)N(CC)CC)ccc3n2)CC1	-5	134	102	15	-9	15	nt	nt	nt
CCc1ccc(NC(=S)NC(=O)CC(C)C)cc1	1	110	148*	1	0	13	104	11	108
COc1ccc(C(=O)NCc2ccc(-c3nc4ccccc4s3)cc2)cc1	-6	100	105	3	-7	9	nt	nt	nt
Cn1c(=O)c2c(nc(SCC(=O)NCC3CCCO3)n2Cc2ccc(F)cc2)n(C)c1=O (centres undefined)	1	97	101	-2	-30	5	nt	nt	nt
Cc1[nH]c2ccccc2c1/C=N/NC(=O)c1cccc(S(=O)(=O)Nc2cccc(C(F)(F)F)c2)c1	nt	113	123	-1	14	-4	nt	nt	nt
O=C1c2cccc3c(N4CCCCC4)ccc(c23)C(=O)N1c1cccc(O)c1	-4	91	100	-2	19	-66	nt	nt	nt
N/C(=N\c1nc2ccccc2o1)NC(=O)c1ccc(F)cc1	-2	106	104	6	0	-7	nt	nt	nt
SMILES	UCH37 DUB inh	MEKK2 WT-MEK5	MEKK3 PB1 HTS	MEKK2mut PB1 HTS	Apaf-1 inh	UBC13 inh	MEKK2wt confirm	MEKK2mut confirm	MEKK3-MEK5 inh
O=S(=O)(NC1CC1)c1ccc(S(=O)(=O)N2CCCC(c3nc(-c4cccnc4)no3)C2)cc1 (centres undefined)	2	113	108	5	5	38	nt	nt	nt
CC(C)(C)NC(=O)C(c1ccncc1)N(C(=O)c1csnn1)c1cccc2ccccc12 (centres undefined)	3	124	143*	6	-2	6	98	-21	98
O=C(CN1C2CCCC1CC(NC(=O)C1CCCCC1)C2)Nc1ccccc1 (centres undefined)	3	95	96	0	3	9	nt	nt	nt
COc1cccc(C(=O)COC(=O)c2n[nH]c(=O)c3ccccc23)c1	nt	71	60*[inhibitor]	-12	8	5	101	4	104
N#Cc1ccc2[nH]c(CO)c(-c3ccccc3)c2c1	nt	-13*[inhibitor]	0.0*[inhibitor]	-21	15	16	106	-2	106
O=C(NCc1ccc(Cl)cc1)C1CCC(CNS(=O)(=O)c2ccccc2)CC1 (centres undefined)	7	101	102	8	9	8	nt	nt	nt
CCOC(=O)C(=O)N1CCN(c2ccccc2OC)CC1	nt	76	71*[inhibitor]	-16	-19	4	102	2	100
C=C(C)Cn1c(SCC#N)nc2ccccc2c1=O	5	92	82*[inhibitor]	-10	-4	-1	101	-1	104
CCN1CCN(c2c(Cl)cccc2NC(=O)c2ccc3c(c2)OCCO3)CC1	-1	68	48*[inhibitor]	-24	6	-1	110	3	104
N#CC(C#N)=Cc1cc2ccccc2nc1N1CCOCC1	1	103	135*	0	7	-15	102	5	104
Cc1ccc2nc(Cl)c(CN(C(=O)c3cnccn3)C3CCCCC3)cc2c1	4	-2.0*[inhibitor]	2.0*[inhibitor]	-26	-6	-1	104	0	101
